Source: ChEMBL document CHEMBL1250448, “Inhibitor hijacking of Akt activation” (Nat Chem Biol, 2009)

Legend:
[1] = biological target: T1, G protein-coupled receptor kinase 3 (Homo sapiens) (UniProt P35626); assay: Inhibition of ADRBK2 at 1 uM in presence of 10 uM ATP by Select Screen kinase assay relative to untreated control
T1 sequence (whole entry): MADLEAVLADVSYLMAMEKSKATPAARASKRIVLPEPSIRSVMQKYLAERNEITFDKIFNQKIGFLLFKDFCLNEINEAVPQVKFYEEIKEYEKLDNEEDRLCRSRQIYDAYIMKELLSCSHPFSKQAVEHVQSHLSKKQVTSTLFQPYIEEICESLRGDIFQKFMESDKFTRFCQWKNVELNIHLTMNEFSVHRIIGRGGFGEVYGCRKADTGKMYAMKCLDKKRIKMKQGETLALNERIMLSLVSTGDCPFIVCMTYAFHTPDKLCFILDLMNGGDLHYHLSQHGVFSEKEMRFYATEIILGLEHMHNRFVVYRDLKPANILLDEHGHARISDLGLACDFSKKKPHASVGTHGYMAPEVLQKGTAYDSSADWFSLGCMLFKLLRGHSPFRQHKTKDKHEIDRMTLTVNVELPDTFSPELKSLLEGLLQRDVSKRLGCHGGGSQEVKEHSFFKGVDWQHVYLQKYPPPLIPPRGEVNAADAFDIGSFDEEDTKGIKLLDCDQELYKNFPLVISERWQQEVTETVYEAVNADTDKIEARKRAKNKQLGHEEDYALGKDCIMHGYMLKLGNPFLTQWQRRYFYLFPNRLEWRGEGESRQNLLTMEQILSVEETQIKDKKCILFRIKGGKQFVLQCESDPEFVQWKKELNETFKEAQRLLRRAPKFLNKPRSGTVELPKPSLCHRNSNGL
Method in brief: (§1)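 Single-point screen at 1 μM against a panel of 220 purified kinases, run by Invitrogen staff as a SelectScreen profiling service. Read-out is percent inhibition of kinase activity.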

[2] = biological target: Macrophage colony-stimulating factor 1 receptor (Homo sapiens) (UniProt P07333); assay: Inhibition of CSF1R at 1 uM in presence of 10 uM ATP by Select Screen kinase assay relative to untreated control; method in brief: as §1
Chain of Macrophage colony-stimulating factor 1 receptor (Homo sapiens) (P07333 whole entry): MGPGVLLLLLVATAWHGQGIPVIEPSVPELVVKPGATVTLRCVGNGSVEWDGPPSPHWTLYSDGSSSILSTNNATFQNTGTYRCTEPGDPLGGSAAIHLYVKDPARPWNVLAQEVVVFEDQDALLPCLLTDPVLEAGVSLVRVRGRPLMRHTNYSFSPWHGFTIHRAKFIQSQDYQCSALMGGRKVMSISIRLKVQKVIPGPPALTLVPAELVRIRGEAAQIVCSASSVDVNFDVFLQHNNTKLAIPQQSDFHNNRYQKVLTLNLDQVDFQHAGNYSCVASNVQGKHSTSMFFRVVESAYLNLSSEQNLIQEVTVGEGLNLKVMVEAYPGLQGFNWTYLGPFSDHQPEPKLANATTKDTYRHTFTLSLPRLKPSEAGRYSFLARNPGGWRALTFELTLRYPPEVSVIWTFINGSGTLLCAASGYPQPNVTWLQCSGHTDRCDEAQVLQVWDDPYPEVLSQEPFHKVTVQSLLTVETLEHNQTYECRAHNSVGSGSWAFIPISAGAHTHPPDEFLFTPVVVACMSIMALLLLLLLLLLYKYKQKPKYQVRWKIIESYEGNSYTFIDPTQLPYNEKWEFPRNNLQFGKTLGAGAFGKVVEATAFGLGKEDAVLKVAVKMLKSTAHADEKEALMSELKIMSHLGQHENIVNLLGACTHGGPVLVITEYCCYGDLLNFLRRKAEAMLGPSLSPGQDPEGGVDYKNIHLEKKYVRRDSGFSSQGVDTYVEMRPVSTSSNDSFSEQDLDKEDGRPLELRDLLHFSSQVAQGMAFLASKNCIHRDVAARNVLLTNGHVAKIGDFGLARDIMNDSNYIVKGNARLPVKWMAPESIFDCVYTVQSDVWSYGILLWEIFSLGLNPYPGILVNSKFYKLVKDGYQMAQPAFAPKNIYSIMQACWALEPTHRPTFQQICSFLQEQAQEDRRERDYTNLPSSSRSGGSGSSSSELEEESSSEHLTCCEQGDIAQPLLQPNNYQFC

[3] = biological target: Dual specificity tyrosine-phosphorylation-regulated kinase 1A (Homo sapiens) (UniProt Q13627); assay: Inhibition of DYRK1A at 1 uM in presence of 10 uM ATP by Select Screen kinase assay relative to untreated control; method in brief: as §1
[4] = biological target: Ephrin type-A receptor 2 (Homo sapiens) (UniProt P29317); assay: Inhibition of EPHA2 at 1 uM in presence of 10 uM ATP by Select Screen kinase assay relative to untreated control; method in brief: as §1
Chain of Ephrin type-A receptor 2 (Homo sapiens) (P29317 whole entry): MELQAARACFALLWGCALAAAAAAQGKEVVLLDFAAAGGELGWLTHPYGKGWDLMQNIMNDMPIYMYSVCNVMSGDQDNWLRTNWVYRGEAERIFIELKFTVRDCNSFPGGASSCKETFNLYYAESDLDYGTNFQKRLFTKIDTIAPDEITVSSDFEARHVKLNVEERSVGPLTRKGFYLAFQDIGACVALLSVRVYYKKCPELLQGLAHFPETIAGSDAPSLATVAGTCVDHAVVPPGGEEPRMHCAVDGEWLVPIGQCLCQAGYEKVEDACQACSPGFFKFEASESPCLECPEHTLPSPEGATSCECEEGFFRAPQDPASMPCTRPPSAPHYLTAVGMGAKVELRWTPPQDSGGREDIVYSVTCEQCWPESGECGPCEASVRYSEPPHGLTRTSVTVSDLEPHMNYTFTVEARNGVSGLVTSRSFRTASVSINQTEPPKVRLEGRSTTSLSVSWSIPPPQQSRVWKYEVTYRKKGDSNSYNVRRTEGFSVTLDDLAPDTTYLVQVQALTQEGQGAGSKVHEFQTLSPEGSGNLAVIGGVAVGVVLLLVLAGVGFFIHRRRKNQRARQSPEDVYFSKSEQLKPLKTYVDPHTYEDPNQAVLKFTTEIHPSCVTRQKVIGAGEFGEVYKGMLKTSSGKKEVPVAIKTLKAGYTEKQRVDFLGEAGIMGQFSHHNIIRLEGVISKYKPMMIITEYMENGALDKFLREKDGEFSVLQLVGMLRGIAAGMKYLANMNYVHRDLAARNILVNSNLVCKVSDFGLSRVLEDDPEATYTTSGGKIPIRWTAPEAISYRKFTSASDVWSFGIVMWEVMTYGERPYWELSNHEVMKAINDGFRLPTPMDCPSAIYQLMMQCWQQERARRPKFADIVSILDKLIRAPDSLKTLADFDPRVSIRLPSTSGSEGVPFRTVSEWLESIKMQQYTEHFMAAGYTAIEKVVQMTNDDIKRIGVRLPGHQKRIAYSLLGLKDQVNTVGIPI

[5] = biological target: T2, Ephrin type-B receptor 1 (Homo sapiens) (UniProt P54762); assay: Inhibition of EPHB1 at 1 uM in presence of 10 uM ATP by Select Screen kinase assay relative to untreated control; method in brief: as §1
T2 sequence (whole entry): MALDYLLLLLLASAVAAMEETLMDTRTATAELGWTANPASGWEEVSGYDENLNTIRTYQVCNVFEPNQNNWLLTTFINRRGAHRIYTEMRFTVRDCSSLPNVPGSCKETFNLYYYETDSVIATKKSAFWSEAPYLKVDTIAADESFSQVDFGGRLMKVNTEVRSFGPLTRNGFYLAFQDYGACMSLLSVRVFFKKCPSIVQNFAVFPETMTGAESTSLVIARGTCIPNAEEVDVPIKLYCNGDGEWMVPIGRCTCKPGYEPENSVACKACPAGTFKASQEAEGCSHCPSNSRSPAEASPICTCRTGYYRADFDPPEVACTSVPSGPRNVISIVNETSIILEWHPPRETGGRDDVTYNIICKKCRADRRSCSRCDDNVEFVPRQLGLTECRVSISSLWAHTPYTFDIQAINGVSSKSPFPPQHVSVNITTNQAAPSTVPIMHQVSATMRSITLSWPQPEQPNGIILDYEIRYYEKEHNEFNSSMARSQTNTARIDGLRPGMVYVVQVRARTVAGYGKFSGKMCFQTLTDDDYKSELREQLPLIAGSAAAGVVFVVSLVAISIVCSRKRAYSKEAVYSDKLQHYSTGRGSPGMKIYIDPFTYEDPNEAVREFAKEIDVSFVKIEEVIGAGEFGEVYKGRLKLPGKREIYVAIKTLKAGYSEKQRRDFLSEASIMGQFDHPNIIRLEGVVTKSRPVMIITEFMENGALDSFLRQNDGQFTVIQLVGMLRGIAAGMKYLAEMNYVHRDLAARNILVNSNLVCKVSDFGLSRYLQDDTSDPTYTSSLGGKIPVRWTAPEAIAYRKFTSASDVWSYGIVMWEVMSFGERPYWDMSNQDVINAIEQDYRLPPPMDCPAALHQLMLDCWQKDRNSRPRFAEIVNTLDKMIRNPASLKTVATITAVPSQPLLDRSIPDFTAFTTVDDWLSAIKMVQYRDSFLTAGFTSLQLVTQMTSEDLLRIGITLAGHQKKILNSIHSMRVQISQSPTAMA

[6] = biological target: Mitogen-activated protein kinase kinase kinase 9 (Homo sapiens) (UniProt P80192); assay: Inhibition of MAP3K9 at 1 uM in presence of 100 uM ATP by Select Screen kinase assay relative to untreated control
Method in brief: (§2)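 Single-concentration profiling at 1 μM against a panel of 220 purified kinases, run as an outsourced SelectScreen kinase profiling service. Activity is expressed as percent inhibition.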

[7] = biological target: Mitogen-activated protein kinase 14 (Homo sapiens) (UniProt Q16539); assay: Inhibition of MAPK14 at 1 uM in presence of 100 uM ATP by Select Screen kinase assay relative to untreated control; method in brief: as §2
Chain of Mitogen-activated protein kinase 14 (Homo sapiens) (Q16539 whole entry): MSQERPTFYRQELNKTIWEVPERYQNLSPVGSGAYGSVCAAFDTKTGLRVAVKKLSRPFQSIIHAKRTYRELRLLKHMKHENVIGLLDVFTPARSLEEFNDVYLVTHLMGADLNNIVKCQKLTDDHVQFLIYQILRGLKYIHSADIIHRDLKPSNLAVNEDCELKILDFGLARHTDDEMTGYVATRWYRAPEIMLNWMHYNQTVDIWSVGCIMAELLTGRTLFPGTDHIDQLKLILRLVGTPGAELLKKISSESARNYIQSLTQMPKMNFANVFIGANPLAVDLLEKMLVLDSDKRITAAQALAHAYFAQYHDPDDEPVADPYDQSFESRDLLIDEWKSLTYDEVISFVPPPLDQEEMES

[8] = biological target: Serine/threonine-protein kinase Nek4 (Homo sapiens) (UniProt P51957); assay: Inhibition of NEK4 at 1 uM in presence of 100 uM ATP by Select Screen kinase assay relative to untreated control; method in brief: as §2
Chain of Serine/threonine-protein kinase Nek4 (Homo sapiens) (P51957 whole entry, looked up): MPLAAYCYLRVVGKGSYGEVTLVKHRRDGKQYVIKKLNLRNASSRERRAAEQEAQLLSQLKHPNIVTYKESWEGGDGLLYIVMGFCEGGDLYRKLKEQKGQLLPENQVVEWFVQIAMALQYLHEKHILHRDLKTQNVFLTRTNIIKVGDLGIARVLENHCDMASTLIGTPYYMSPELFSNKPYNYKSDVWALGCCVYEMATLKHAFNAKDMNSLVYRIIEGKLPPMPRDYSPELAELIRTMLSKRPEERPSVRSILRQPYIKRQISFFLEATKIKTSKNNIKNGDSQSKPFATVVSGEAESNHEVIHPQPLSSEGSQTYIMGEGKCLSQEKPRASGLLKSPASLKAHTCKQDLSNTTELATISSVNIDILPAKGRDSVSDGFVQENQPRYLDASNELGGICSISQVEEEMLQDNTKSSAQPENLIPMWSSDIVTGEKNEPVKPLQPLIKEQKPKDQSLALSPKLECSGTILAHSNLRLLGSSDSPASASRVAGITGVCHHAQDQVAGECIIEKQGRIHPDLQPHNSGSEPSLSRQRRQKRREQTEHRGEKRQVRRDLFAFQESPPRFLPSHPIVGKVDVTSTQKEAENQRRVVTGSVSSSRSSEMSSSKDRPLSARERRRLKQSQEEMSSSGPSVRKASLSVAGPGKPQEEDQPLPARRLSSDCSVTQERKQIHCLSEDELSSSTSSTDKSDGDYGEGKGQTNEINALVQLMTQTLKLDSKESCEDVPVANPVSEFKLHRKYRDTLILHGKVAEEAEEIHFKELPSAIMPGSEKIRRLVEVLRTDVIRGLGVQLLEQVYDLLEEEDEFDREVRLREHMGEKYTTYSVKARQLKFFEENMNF

[9] = system: Platelet-derived growth factor receptor alpha (Homo sapiens), P16234 [D842V]; assay: Inhibition of PDGFRalpha D842V mutant at 1 uM in presence of 10 uM ATP by Select Screen kinase assay relative to untreated control
Chain of Platelet-derived growth factor receptor alpha (Homo sapiens), P16234 [D842V] (P16234 whole entry D842V): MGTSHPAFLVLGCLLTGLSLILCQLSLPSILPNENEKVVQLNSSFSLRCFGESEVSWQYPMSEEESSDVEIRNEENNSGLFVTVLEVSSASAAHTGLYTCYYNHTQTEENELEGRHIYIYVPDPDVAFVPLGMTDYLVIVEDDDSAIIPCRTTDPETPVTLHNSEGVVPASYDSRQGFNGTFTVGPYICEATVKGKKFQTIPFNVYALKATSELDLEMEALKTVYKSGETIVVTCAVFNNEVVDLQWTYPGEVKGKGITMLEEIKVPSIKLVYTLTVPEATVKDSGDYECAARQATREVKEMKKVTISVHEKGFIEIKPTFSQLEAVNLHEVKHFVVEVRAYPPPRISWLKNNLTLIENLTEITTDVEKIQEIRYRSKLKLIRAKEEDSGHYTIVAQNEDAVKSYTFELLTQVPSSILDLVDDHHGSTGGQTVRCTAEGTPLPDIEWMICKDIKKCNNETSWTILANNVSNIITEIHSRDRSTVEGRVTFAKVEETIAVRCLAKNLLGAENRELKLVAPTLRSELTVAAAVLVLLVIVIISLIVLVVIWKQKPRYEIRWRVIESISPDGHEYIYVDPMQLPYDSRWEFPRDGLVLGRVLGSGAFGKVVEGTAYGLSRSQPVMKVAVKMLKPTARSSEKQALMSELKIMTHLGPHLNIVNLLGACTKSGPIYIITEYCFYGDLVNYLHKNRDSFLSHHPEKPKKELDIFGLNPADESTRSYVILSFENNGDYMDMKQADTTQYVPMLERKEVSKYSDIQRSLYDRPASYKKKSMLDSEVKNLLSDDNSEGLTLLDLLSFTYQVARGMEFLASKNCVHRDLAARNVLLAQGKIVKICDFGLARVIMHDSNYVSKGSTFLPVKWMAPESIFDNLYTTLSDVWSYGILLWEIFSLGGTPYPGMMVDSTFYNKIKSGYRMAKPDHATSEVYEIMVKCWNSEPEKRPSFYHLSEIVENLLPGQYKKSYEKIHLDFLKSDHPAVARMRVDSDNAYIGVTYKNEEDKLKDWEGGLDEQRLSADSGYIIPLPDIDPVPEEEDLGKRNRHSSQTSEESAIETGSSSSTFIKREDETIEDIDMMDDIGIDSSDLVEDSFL
Method in brief: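 Commercial SelectScreen profiling panel of 220 purified kinases. Each kinase was tested at a single inhibitor concentration of 1 μM, and activity was expressed as percent inhibition.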

Row | inhibition [1] | inhibition [2] | inhibition [3] | inhibition [4] | inhibition [5] | inhibition [6] | inhibition [7] | inhibition [8] | inhibition [9] | Structure (SMILES)
1 | 8% | 26% | 78% | 24% | 11% | 22% | 17% | 10% | 2% | COc1ccccc1N1CCN(c2ncnc3[nH]nc(Br)c23)CC1
2 | 10% | 44% | 25% | 22% | 16% | 98% | 16% | 24% | 106% | O=C(NCCCNc1nc(Nc2cccc(NC(=O)N3CCCC3)c2)ncc1I)c1cccs1

Row | Structure (SMILES) | inhibition [1] | inhibition [2] | inhibition [3] | inhibition [4] | inhibition [5] | inhibition [6] | inhibition [7] | inhibition [8] | inhibition [9]
3 | Cc1n[nH]c2ccc(-c3cncc(OC[C@@H](N)Cc4c[nH]c5ccccc45)c3)cc12 | 1% | 5% | 102% | 8% | 1% | 15% | 3% | 41% | 11%
